Measured values published in ChEMBL document CHEMBL4177761, “Highlights of the Structure-Activity Relationships of Benzimidazole Linked Pyrrolidines Leading to the Discovery of the Hepatitis C Virus NS5A Inhibitor Pibrentasvir (ABT-530)” (J Med Chem, 2018).
Positions count from the first letter of the chain named. Values after ≈ are worked out from the molar mass of the structure shown.

Experiments:
[1] = biological target: T1, Nonstructural protein 5A (Hepatitis C virus) (UniProt Q5L478); test: Inhibition of NS5A M28T mutant in HuH7 cell infected HCV genotype 1a H77 assessed as decrease in viral replication after 4 days by luciferase reporter gene assay relative to wild type protein; conditions: Hepatitis C virus (isolate H77)
T1 sequence (whole entry): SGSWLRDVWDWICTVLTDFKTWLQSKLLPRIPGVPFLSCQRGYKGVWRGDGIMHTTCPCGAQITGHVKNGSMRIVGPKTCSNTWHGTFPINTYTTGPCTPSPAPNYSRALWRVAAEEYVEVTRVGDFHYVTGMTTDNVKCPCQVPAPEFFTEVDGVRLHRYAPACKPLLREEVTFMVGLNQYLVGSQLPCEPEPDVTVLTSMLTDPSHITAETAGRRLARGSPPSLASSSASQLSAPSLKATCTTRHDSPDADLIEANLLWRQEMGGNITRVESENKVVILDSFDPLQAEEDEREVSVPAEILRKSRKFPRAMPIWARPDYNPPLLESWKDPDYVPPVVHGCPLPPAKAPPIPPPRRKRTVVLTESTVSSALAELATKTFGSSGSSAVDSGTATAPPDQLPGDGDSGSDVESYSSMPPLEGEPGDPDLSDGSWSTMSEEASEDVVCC
Outline: (§1)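 Stable subgenomic luciferase replicons in Huh-7 cells: genotype 1a-H77 carrying NS5A substitutions M28T, Q30E, Q30R, Y93C, Y93H or Y93N, tested alongside the wild-type replicon. Cells are incubated 4 days with compound in DMEM with 5% FBS. Luciferase read-out, EC50 by 4-parameter logistic fit, and fold change versus wild type.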

[2] = biological target: T1, Nonstructural protein 5A (Hepatitis C virus); test: Inhibition of NS5A Q30E mutant in HuH7 cell infected HCV genotype 1a H77 assessed as decrease in viral replication after 4 days by luciferase reporter gene assay relative to wild type protein; conditions: Hepatitis C virus (isolate H77); outline: as §1
[3] = biological target: T1, Nonstructural protein 5A (Hepatitis C virus); test: Inhibition of NS5A Q30R mutant in HuH7 cell infected HCV genotype 1a H77 assessed as decrease in viral replication after 4 days by luciferase reporter gene assay relative to wild type protein; conditions: Hepatitis C virus (isolate H77); outline: as §1
[4] = system: T2, Nonstructural protein 5A (Hepatitis C virus), Q5L478 [Y93C]; test: Inhibition of NS5A Y93C mutant in HuH7 cell infected HCV genotype 1a H77 assessed as decrease in viral replication after 4 days by luciferase reporter gene assay relative to wild type protein; conditions: Hepatitis C virus (isolate H77); outline: as §1
T2 sequence (whole entry): T1 sequence (whole entry) with Y93C

[5] = system: T3, Nonstructural protein 5A (Hepatitis C virus), Q5L478 [Y93H]; test: Inhibition of NS5A Y93H mutant in HuH7 cell infected HCV genotype 1a H77 assessed as decrease in viral replication after 4 days by luciferase reporter gene assay relative to wild type protein; conditions: Hepatitis C virus (isolate H77); outline: as §1
T3 sequence (whole entry): T1 sequence (whole entry) with Y93H

[6] = system: T4, Nonstructural protein 5A (Hepatitis C virus), Q5L478 [Y93N]; test: Inhibition of NS5A Y93N mutant in HuH7 cell infected HCV genotype 1a H77 assessed as decrease in viral replication after 4 days by luciferase reporter gene assay relative to wild type protein; conditions: Hepatitis C virus (isolate H77); outline: as §1
T4 sequence (whole entry): T1 sequence (whole entry) with Y93N

[7] = system: T3, Nonstructural protein 5A (Hepatitis C virus), Q5L478 [Y93H]; test: Inhibition of NS5A Y93H mutant in HuH7 cell infected HCV genotype 1b Con1 assessed as decrease in viral replication after 4 days by luciferase reporter gene assay relative to wild type protein; conditions: Hepatitis C virus (isolate Con1)
Outline: as §1, with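 “1b-Con1” for “1a-H77”, “NS5A” for “NS5A substitutions M28T, Q30E, Q30R, Y93C,”, “from a” for “by”, “expressed as” for “and”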

[8] = Volume of distribution at steady state during terminal phase in mouse at 5 mg/kg, iv by LC-MS method; type: ADME, organism-based; conditions: in vivo, read-out: Vbeta
[9] = Volume of distribution at steady state in mouse at 5 mg/kg, iv by LC-MS method; type: ADME, organism-based; conditions: in vivo, read-out: Vdss
[10] = AUC (0 to infinity) in mouse at 5 mg/kg, iv by LC-MS method; type: ADME, organism-based; set-up: dose 5 mg/kg, time infinity, route intravenous; conditions: in vivo
[11] = Tmax in mouse at 5 mg/kg, po by LC-MS method; type: ADME, organism-based; conditions: in vivo
[12] = AUC (0 to infinity) in mouse at 5 mg/kg, po by LC-MS method; type: ADME, organism-based; set-up: dose 5 mg/kg, route oral, time infinity; conditions: in vivo
[13] = Lipophilicity, log D of the compound by HPLC method; type: physicochemical
[14] = Permeability of the compound by PAMPA; type: ADME; conditions: read-out: permeability
[15] = Solubility of the compound by CLND method; type: physicochemical
[16] = Intrinsic clearance in human microsomes; type: ADME, Microsome
[17] = Intrinsic clearance in rat microsomes; type: ADME, Microsome
[18] = AUC (0 to infinity) in mouse at 3 mg/kg, po by LC-MS method; type: ADME, organism-based; set-up: dose 3 mg/kg, route oral, time infinity; conditions: in vivo
Outline: (§2)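 Single dose, 3 mg/kg, in mouse or rat. IV vehicle: DMSO:Tween 80:PEG-400:D5W 2:5:20:73 (v/v). PO vehicle: Phosol 53 MCT:PEG-400:Poloxamer 124:Cremophor RH40 40:20:20:20 (w/w). Acetonitrile protein precipitation, then LC-MS/MS in negative-ion MRM against an internal standard; LOQ ~20 ng/mL.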

[19] = Half life in mouse at 3 mg/kg, iv by LC-MS method; type: ADME, organism-based; conditions: in vivo; outline: as §2
[20] = Volume of distribution at steady state during terminal phase in mouse at 3 mg/kg, iv by LC-MS method; type: ADME, organism-based; conditions: in vivo, read-out: Vbeta
Outline: (§3)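 Mice received a single 3 mg/kg IV dose in 2:5:20:73 (v/v) DMSO:Tween 80:PEG-400:D5W. Heparinized plasma taken at 0.1, 0.25, 0.5, 1, 2, 4, 6, 9, 12 and 24 h. Samples precipitated with acetonitrile and assayed by negative-ion MRM LC-MS. Quantified by unweighted linear regression of parent/internal-standard area ratio against spiked standards; LOQ ~20 ng/mL.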

[21] = Volume of distribution at steady state in mouse at 3 mg/kg, iv by LC-MS method; type: ADME, organism-based; conditions: in vivo, read-out: Vdss; outline: as §3
[22] = AUC (0 to infinity) in mouse at 3 mg/kg, iv by LC-MS method; type: ADME, organism-based; set-up: dose 3 mg/kg, route intravenous, time infinity; conditions: in vivo; outline: as §2
[23] = Plasma clearance in mouse at 3 mg/kg, iv by LC-MS method; type: ADME, organism-based; outline: as §2
[24] = Half life in mouse at 3 mg/kg, po by LC-MS method; type: ADME, organism-based; conditions: in vivo; outline: as §2
[25] = Tmax in mouse at 3 mg/kg, po by LC-MS method; type: ADME, organism-based; conditions: in vivo
[26] = Cmax in mouse at 3 mg/kg, po by LC-MS method; type: ADME, organism-based; set-up: dose 3 mg/kg, route oral; conditions: in vivo; outline: as §2
[27] = Drug level in mouse at 3 mg/kg, po at 24 hrs by LC-MS method; type: ADME, organism-based; conditions: in vivo, read-out: Drug uptake; outline: as §2
[28] = Oral bioavailability in mouse at 3 mg/kg by LC-MS method; type: ADME, organism-based; conditions: in vivo; outline: as §2

| Structure (SMILES) | logD [13] | Papp [14] [×10⁻⁶ cm/s] | solubility kinetic [15] [µM] | CLint scaled [16] [mL/min/kg] | CLint scaled [17] [mL/min/kg] | AUC(0-inf) [18] [ng·h/mL] | Tmax [25] [h] | Cmax [26] [nM] | concentration at 24 h [27] [nM] | further results |
| --- | --- | --- | --- | --- | --- | --- | --- | --- | --- | --- |
| COC(=O)N[C@H](C(=O)N1CCC[C@H]1c1nc2ccc([C@H]3CC[C@H](c4ccc5nc([C@@H]6CCCN6C(=O)[C@@H](NC(=O)OC)C(C)C)[nH]c5c4)N3c3ccc(C(C)(C)C)cc3)cc2[nH]1)C(C)C | 5.3 | 0.14 | 1.6 (≈ 1.42 µg/mL) | 122 | 167 |  |  |  |  | fold change (FC) [1]: 4; fold change (FC) [2]: 61; fold change (FC) [3]: 14; fold change (FC) [4]: 7; fold change (FC) [5]: 216; fold change (FC) [6]: 510; fold change (FC) [7]: 2; Vd [8]: 1.11 L/kg; Vd [9]: 0.65 L/kg; AUC(0-inf) [10]: 13100 ng·h/mL; Tmax [11]: 1.67 h; AUC(0-inf) [12]: 1390 ng·h/mL |
| COC(=O)N[C@H](C(=O)N1CCC[C@H]1c1nc2ccc([C@H]3CC[C@H](c4ccc5nc([C@@H]6CCCN6C(=O)[C@@H](NC(=O)OC)C(C)C)[nH]c5c4)N3c3ccc(N4CCCCC4)c(F)c3)cc2[nH]1)C(C)C | 4.7 | 0.01 | 2.5 (≈ 2.33 µg/mL) | 140 | 162 | 2000 |  |  |  |  |
| COC(=O)N[C@H](C(=O)N1CCC[C@H]1C(=O)Nc1ccc([C@@H]2CC[C@@H](c3ccc(NC(=O)[C@@H]4CCCN4C(=O)[C@@H](NC(=O)OC)C(C)C)cc3)N2c2ccc(C(C)(C)C)cc2)cc1)C(C)C [OMBITASVIR] |  |  |  |  |  | 11000 | 7 | 636 | 205 | fold change (FC) [1]: 8960; fold change (FC) [3]: 800; fold change (FC) [4]: 1680; fold change (FC) [5]: 41400; fold change (FC) [6]: 66700; fold change (FC) [7]: 77; half-life [19]: 11 h; Vd [20]: 1.8 L/kg; Vd [21]: 1.67 L/kg; AUC(0-inf) [22]: 26400 ng·h/mL; clearance [23]: 1.83 mL/min/kg; half-life [24]: 11.7 h; bioavailability [28]: 41.7% |
| COC(=O)N[C@H](C(=O)N1CCC[C@H]1c1nc2cc(F)c([C@H]3CC[C@H](c4cc5[nH]c([C@@H]6CCCN6C(=O)[C@@H](NC(=O)OC)C(C)C)nc5cc4F)N3c3cc(F)c(N4CCC(c5ccc(F)cc5)CC4)c(F)c3)cc2[nH]1)C(C)C |  |  |  |  |  | 26100 | 24 | 1710 | 1710 |  |
| COC(=O)N[C@H](C(=O)N1CCC[C@H]1c1nc2ccc([C@H]3CC[C@H](c4ccc5nc([C@@H]6CCCN6C(=O)[C@@H](NC(=O)OC)C(C)C)[nH]c5c4)N3c3ccc(N4CCOCC4)cc3)cc2[nH]1)C(C)C | 3.2 | 0.73 | 14.2 (≈ 13 µg/mL) | 113 | 108 | 2 |  |  |  |  |
| COC(=O)N[C@H](C(=O)N1CCC[C@H]1c1nc2cc([C@H]3CC[C@H](c4cc5nc([C@@H]6CCCN6C(=O)[C@@H](NC(=O)OC)C(C)C)[nH]c5cc4F)N3c3cc(F)c(N4CCC(c5ccccc5)CC4)c(F)c3)c(F)cc2[nH]1)C(C)C |  |  |  |  |  | 14000 | 24 | 754 | 754 |  |
| COC(=O)N[C@H](C(=O)N1CCC[C@H]1c1nc2ccc([C@H]3CC[C@H](c4ccc5nc([C@@H]6CCCN6C(=O)[C@@H](NC(=O)OC)C(C)C)[nH]c5c4)N3c3cc(Cl)c(N4CCCCC4)c(Cl)c3)cc2[nH]1)C(C)C | 5.9 | 0.03 | < 0.6 | < 25 | 50 | 960 |  |  |  |  |
